One assay deals with A549. The assay can be described thus: Antiproliferative activity against human A549 cells incubated for 72 hrs by MTT assay. Format: functional, cell-based. The settings on record: A549, 72 h. In outline: (§1)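 Cells in exponential growth were plated at 3×10^3 cells/well and grown 24 h at 37 °C in 5% CO2. They were then exposed to a range of drug concentrations for 72 h. MTT (5 mg/mL solution) was added for 4 h, the medium was discarded, and formazan was dissolved in DMSO before reading A490. Drug-free wells served as blanks. % inhibition was calculated as 1 − (sample−blank)/(control−blank), and IC50 was taken as the concentration giving 50% inhibition.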
A general note: Tetrazolium dyes change colour on reduction, which living cells bring about.

Another assay relates to MCF7. The assay can be described thus: Antiproliferative activity against human MCF7 cells incubated for 72 hrs by MTT assay. Format: functional, cell-based. The note with it: MCF7, 72 h. The essentials:
as §1

The subject of another assay is HepG2. Nature of the assay: Antiproliferative activity against human HepG2 cells incubated for 72 hrs by MTT assay. Format: functional, cell-based. The settings on record: HepG2, 72 h. The essentials: as §1
Another assay concerns HeLa. The assay can be described thus: Antiproliferative activity against human HeLa cells incubated for 72 hrs by MTT assay. Format: functional, cell-based. In outline: as §1
The subject of another assay is MDCK. The assay can be described thus: Cytotoxicity against MDCK cells incubated for 72 hrs by MTT assay. Format: cell-based. The note with it: Canis lupus familiaris. The essentials: as §1

As for `CC1(C)[C@@H](O)CC[C@]2(C)[C@H]3C(=O)C=C4[C@@H]5C[C@@](C)(C(=O)O)CC[C@]5(C)CC[C@@]4(C)[C@]3(C)CC[C@@H]12` [ENOXOLONE], the IC50 in the assay with A549, in the assay on MCF7, in the assay with HepG2, in the assay with HeLa and with MDCK was over 40 µM in each case.
As for `C[C@H](N)C(=O)O[C@H]1CC[C@]2(C)[C@H]3C(=O)C=C4[C@@H]5C[C@@](C)(C(=O)OCc6ccccc6)CC[C@]5(C)CC[C@@]4(C)[C@]3(C)CC[C@H]2C1(C)C`, the IC50 – broadly, the concentration that gives 50% inhibition – is 3.17 µM in the assay on A549; 4.39 µM in the assay on MCF7; 3.07 µM with HepG2; 5 µM in the assay with HeLa; 3.4 µM with MDCK.
The like results for `CC[C@H](C)[C@H](N)C(=O)O[C@H]1CC[C@]2(C)[C@H]3C(=O)C=C4[C@@H]5C[C@@](C)(C(=O)OCc6ccccc6)CC[C@]5(C)CC[C@@]4(C)[C@]3(C)CC[C@H]2C1(C)C` were, in that order, 4.97 µM, 10 µM, 8.15 µM, 9.65 µM and 9.01 µM.
The corresponding values for `CC(C)(C)OC(=O)N1CCC[C@H]1C(=O)O[C@H]1CC[C@]2(C)[C@H]3C(=O)C=C4[C@@H]5C[C@@](C)(C(=O)OCc6ccccc6)CC[C@]5(C)CC[C@@]4(C)[C@]3(C)CC[C@H]2C1(C)C` are over 40 µM, over 40 µM, over 40 µM, over 40 µM and over 40 µM.
The corresponding values for `CN(CC(=O)O[C@H]1CC[C@]2(C)[C@H]3C(=O)C=C4[C@@H]5C[C@@](C)(C(=O)OCc6ccccc6)CC[C@]5(C)CC[C@@]4(C)[C@]3(C)CC[C@H]2C1(C)C)C(=O)OC(C)(C)C` are over 40 µM, over 40 µM, over 40 µM, over 40 µM and over 40 µM.
`C[C@H](NC(=O)OC(C)(C)C)C(=O)N[C@H]1CC[C@]2(C)[C@H]3C(=O)C=C4[C@@H]5C[C@@](C)(C(=O)OCc6ccccc6)CC[C@]5(C)CC[C@@]4(C)[C@]3(C)CC[C@H]2C1(C)C`: the IC50 in the assay on A549, in the assay on MCF7, in the assay on HepG2, in the assay on HeLa and in the assay on MDCK was over 40 µM throughout.
For `CC(C)(C)OC(=O)N1CCC[C@H]1C(=O)N[C@H]1CC[C@]2(C)[C@H]3C(=O)C=C4[C@@H]5C[C@@](C)(C(=O)OCc6ccccc6)CC[C@]5(C)CC[C@@]4(C)[C@]3(C)CC[C@H]2C1(C)C`, the IC50 in the assay on A549, with MCF7, in the assay with HepG2, with HeLa and in the assay with MDCK was over 40 µM each time.

(Values after ChEMBL document CHEMBL4364274, “Synthesis and biological activity of glycyrrhetinic acid derivatives as antitumor agents” (Eur J Med Chem, 2019).)
